Source: PubChem
TRPC4 act – TRPC4 (mouse) channel activation; Q9QUQ5; HEK293 TRPC4beta/mu-opioid, Fluo4 calcium fluorescence; active compounds read high; B-score at 10 µM; actives 0.49% (n = 310,000); AID 2237;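 active means B-score above 5 SD of library B-scores, and initial fluorescence ratio not above library mean plus 5 SD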;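 further: positive B-score marks a calcium rise read as TRPC4 activation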
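system = HEK293 cells stably co-expressing mouse TRPC4beta and mu-opioid receptor | schedule = Fluo4 dye loading 45 min at room temperature, 110 s recording | measure = B-scored integrated calcium fluorescence ratio | signal = Fluo4 calcium-sensitive dye fluorescence, kinetic, 1 Hz baseline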
TRPC6 act – activates the mouse TRPC6 cation channel | Q61143 | HEK293-TRPC6 membrane potential dye fluorescence; active compounds read high | B-score at 10 µM | actives 0.13% (n = 310,000) | AID 2550;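 active means B-score of the integrated fluorescence ratio above library mean plus 3 SD, and starting fluorescence ratio within library mean plus 5 SD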;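 further: higher score means more depolarization so channel activation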
Target sequence (Q61143 whole entry, looked up): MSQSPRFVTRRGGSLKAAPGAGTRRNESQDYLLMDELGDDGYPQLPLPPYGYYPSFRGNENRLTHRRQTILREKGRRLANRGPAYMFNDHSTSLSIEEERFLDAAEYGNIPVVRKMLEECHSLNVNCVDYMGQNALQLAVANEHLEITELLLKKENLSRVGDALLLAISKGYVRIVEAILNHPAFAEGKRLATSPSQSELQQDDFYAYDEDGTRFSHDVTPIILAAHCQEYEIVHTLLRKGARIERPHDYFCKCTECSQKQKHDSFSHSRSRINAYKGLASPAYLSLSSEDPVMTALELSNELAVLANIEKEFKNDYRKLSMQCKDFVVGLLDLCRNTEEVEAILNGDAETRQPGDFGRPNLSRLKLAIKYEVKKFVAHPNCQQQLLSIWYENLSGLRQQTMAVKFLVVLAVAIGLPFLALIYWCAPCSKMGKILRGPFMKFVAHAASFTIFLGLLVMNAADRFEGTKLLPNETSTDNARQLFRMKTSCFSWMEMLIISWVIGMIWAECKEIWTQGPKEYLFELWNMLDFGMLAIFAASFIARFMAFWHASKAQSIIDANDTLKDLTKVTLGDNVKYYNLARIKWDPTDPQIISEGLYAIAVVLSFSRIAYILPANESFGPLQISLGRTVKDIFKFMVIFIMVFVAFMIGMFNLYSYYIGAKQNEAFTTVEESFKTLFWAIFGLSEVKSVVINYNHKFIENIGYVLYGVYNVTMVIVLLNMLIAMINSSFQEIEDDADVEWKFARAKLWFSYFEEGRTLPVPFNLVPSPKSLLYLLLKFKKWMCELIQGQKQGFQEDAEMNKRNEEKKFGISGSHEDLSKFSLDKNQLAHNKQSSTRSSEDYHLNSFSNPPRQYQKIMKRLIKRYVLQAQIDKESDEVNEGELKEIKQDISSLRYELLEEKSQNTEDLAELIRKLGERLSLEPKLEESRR
TRPC6 inh – mouse TRPC6 channel inhibition; Q61143; HEK293-TRPC6, membrane potential dye, ACh-evoked depolarization; active compounds read low; B-score at 10 µM; actives 1.1% (n = 310,000); AID 2553;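 active means B-score under library mean minus 3 SD, initial fluorescence not abnormally high, positive integrated signal ratio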;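 further: B-score derived from integrated fluorescence ratio over the kinetic read; more negative B-score means stronger inhibition of depolarization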
TRPC4 potent – TRPC4 (mouse) allosteric potentiation; HEK293 TRPC4beta/mu-opioid, DAMGO EC20, Fluo-4 Ca2+ flux; active compounds read high; Q9QUQ5; actives 0.42% (n = 310,000); B-score at 10 µM;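 active means B-score of calcium response area above 5 SD of library B-scores, with initial fluorescence ratio within 5 SD of library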;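 further: B-score of integrated fluorescence ratio over time as area under calcium response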
TRPC4 block – TRPC4 (mouse) channel inhibition; HEK293 TRPC4beta/mu-opioid, DAMGO-evoked Fluo4 calcium flux; active compounds read low; B-score at 10 µM; actives 0.39% (n = 300,000);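 active means B-score over 3 SD under the library average, no early fluorescence shift, positive overall ratio signal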
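Test system – stable TRPC4beta/mu-opioid receptor HEK293 cells · Probe or stimulus – DAMGO, a submaximal dose followed by a maximal one · Dosing – one concentration per compound · Signal – Fluo4 calcium fluorescence by kinetic imaging, 5 s 1 Hz baseline · Evaluation – per-well B score of integrated baseline-normalized Fluo4 ratio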
TRPC4 spec 2 – mouse TRPC4 off-target activity of TRPC6 inhibitors, second screen | inhibition, % at 10 µM | HEK293 TRPC4/MOR, membrane potential dye fluorescence; channel activated by saturating DAMGO dose | actives 42% (n = 920) | shares compounds with TRPC6 inh;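 active means compounds whose fluorescence signal differed from control wells by over 3 SD, either direction, in both duplicate plates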
TRPC4 spec – tests whether TRPC6 inhibitors also affect mouse TRPC4; activity change, negative = inhibition, % at 10 µM; shares compounds with TRPC6 inh; actives 61% (n = 920); AID 2777; HEK293 TRPC4/mu-opioid, membrane potential fluorescence;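 active means rise or fall in signal beyond 3 SD of buffer-only wells in both replicate plates, either sign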;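 further: integrated kinetic ratio of fluorescence range over baseline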
HEK293 MPD ctr 2-1 – second check of TRPC6 inhibitor effects in parental HEK293 cells; shares compounds with TRPC6 inh; parental HEK293 membrane potential dye fluorescence; maximal acetylcholine challenge after compound addition; signal change vs control, % at 10 µM; actives 31% (n = 920);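 active means membrane potential signal moving either way by over 3 SD of the maximum-effect control, in both duplicate plates, meaning non-specific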
HEK293 MPD ctr-1 – counter-screen for TRPC6 inhibitors: effect in parental HEK293 cells | actives 60% (n = 920) | parental HEK293 membrane potential dye fluorescence | shares compounds with TRPC6 inh | membrane potential signal change, % at 10 µM;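 active means membrane potential signal shifting up or down by more than 3 SD of buffer-only wells, on both duplicate plates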
HEK293 MPD ctr-2 – checks TRPC6 modulator effects in parental HEK293 cells | shares compounds with TRPC6 inh | membrane potential dye fluorescence | membrane potential signal change, % at 10 µM | actives 51% (n = 2,400) | AID 488924;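 active means membrane potential signal moves up or down beyond 5 SD from buffer-only wells, on both duplicate plates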
HEK293 MPD ctr 2-2 – parental HEK293 nonspecific activity of TRPC6 modulators, second screen; shares compounds with TRPC6 inh; membrane potential dye fluorescence; after compound, maximal acetylcholine stimulation; inhibition, % at 10 µM; actives 14% (n = 2,400); AID 488926;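 active means membrane potential signal drops by more than 5 SD from the mean control signal, in both duplicate plates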;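 further: plate controls were acetylcholine ECmax control wells for no effect and buffer only wells for full effect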
TRPC4/MOR mod – mouse TRPC4 off-target activity of TRPC6 modulators. HEK293 TRPC4/mu-opioid, membrane potential fluorescence. shares compounds with TRPC6 inh. percent change from control (negative = decrease, positive = increase), % at 10 µM. actives 69% (n = 2,400);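 active means membrane potential signal moved up or down beyond 5 SD of buffer control wells, in both duplicate plates, actives on both sides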;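 further: plate controls were assay buffer wells for no effect and DAMGO maximal-effect wells for full effect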
TRPC4 ctr inh 2 – mouse TRPC4 off-target activity of TRPC6 modulators, second screen; inhibition, % at 10 µM; shares compounds with TRPC6 inh; actives 55% (n = 2,400); HEK293 TRPC4/mu-opioid, membrane potential dye fluorescence; stimulated with maximal-effect DAMGO;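 active means drop in membrane potential signal beyond 5 SD of the control wells in both duplicate plates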;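 further: TRPC4 counter screen for TRPC6 hits run under conditions tuned for TRPC6 not TRPC4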
TRPC6 inh conf – confirmation of mouse TRPC6 inhibitors; HEK293-TRPC6, membrane potential dye, ACh-evoked depolarization; actives 43% (n = 3,300); inhibition, % at 10 µM; shares compounds with TRPC6 inh;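 active means fluorescence ratio falls more than 5 SD below the full-stimulation control mean, in both duplicate runs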;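 further: integrated fluorescence ratio of peak minus minimum over baseline after agonist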
TRPC6 act confirm – mouse TRPC6 activator confirmation | AID 488961 | shares compounds with TRPC6 inh | HEK293-TRPC6 membrane potential dye fluorescence, FDSS | actives 11% (n = 2,800) | activation, % at 10 µM;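 active means ratio signal rise beyond 5 SD above unstimulated control wells' mean, seen in both duplicate runs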;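 further: plate controls were buffer EC0 wells for no effect and acetylcholine ECmax response for full effect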
The depositor's hits bear a star; i = inactive; · = no result shown. Rows were chosen to be rich in hits. Some 2.3% of all compounds tested hit in one or more screens of this group.

SMILES	TRPC4 act	TRPC6 act	TRPC6 inh	TRPC4 potent	TRPC4 block	HEK293 MPD ctr-2	HEK293 MPD ctr 2-2	TRPC4/MOR mod	TRPC4 ctr inh 2	TRPC6 inh conf	TRPC6 act confirm	others
CCOc1ccccc1CN1CCCC(C(=O)Nc2cccc(-n3cccn3)c2)C1 (stereo unspecified)	i	i	i	i	i	·	·	·	·	·	·
O=C(c1cccc(F)c1)N1CCN(c2cccc(Cl)c2)CC1	i	i	-16*	i	i	·	·	·	·	59%*	i	TRPC4 spec 2=i;TRPC4 spec=5.7%*;HEK293 MPD ctr 2-1=i;HEK293 MPD ctr-1=2.7%*
Cc1cccc(OCC(O)Cn2c(N3CCCCC3)nc3c2c(=O)n(C)c(=O)n3C)c1 (stereo unspecified)	i	i	-6.1*	i	i	i	i	8.0%*	i	80%*	·
CC(C)CC(=O)N1CCN(C(=O)c2ccc(F)cc2)CC1	i	i	i	i	i	·	·	·	·	·	·
CC(=O)c1ccc(OCC(O)CN2CCN(Cc3ccccc3)CC2)cc1 (stereo unspecified)	i	i	i	i	i	·	·	·	·	·	·
CNCCCOc1cccc(Oc2ccccc2)c1	i	i	-5.1*	10*	i	100%*	i	12%*	35%*	52%*	i
COc1cc(OC)cc(C(=O)N2CCC(n3c(C)nc4cc(F)ccc43)CC2)c1	i	20*	i	i	i	i	i	i	i	·	163%*
Cc1ccc(O)c(NC(=O)c2cc(C)no2)c1	i	i	i	i	i	·	·	·	·	·	·
Cc1ccc(C)c(C(=O)C(C)Sc2nc3nn(-c4ccccc4)c(=O)c-3c3n2CCCCC3)c1 (stereo unspecified)	i	i	i	i	i	·	·	·	·	·	·
CCn1c2c(c(=N)c3c1CCC3)CCC2	i	i	-7*	i	i	-234%*	i	-39%*	40%*	36%*	i
COC(=O)c1[nH]c2ccc(Br)cc2c1NC(=O)C(C)N1CCN(C2CCCCC2)CC1 (stereo unspecified)	i	i	-7.6*	i	i	·	·	·	·	88%*	i	TRPC4 spec 2=42%*;TRPC4 spec=-18%*;HEK293 MPD ctr 2-1=29%*;HEK293 MPD ctr-1=-144%*
COc1ccc(NC(=O)CSc2nc3c(sc4ccccc43)c(=O)n2CCCN2CCCC2)cc1	i	i	i	i	i	·	·	·	·	·	·
CCOC(=O)c1cnc2c(ccc3ccccc32)c1NCCO	i	i	i	i	i	·	·	·	·	·	·
O=C(CN1CCN(c2ccc(F)cc2)CC1)Nc1ccc(S(=O)(=O)N2CCOCC2)cc1	i	i	i	i	i	·	·	·	·	·	·
Cc1cccc[n+]1CC(=O)Nc1ccc([N+](=O)[O-])cc1Cl	i	i	i	i	i	·	·	·	·	·	·
CSc1cccc(NC(=S)N2CCC(N(C)C3CCCCCC3)CC2)c1	i	i	-7.8*	i	i	·	·	·	·	i	i	TRPC4 spec 2=58%*;TRPC4 spec=i;HEK293 MPD ctr 2-1=i;HEK293 MPD ctr-1=0.9%*
CN(C)c1nc(F)c(F)c(S(=O)(=O)c2ccccc2)c1F	i	i	-5.3*	i	i	i	i	i	i	i	i
Cc1cc(C)c2nc(C)cc(Nc3ccc(C(=O)NCCO)cc3)c2c1	i	i	-10*	i	i	·	·	·	·	56%*	i	TRPC4 spec 2=i;TRPC4 spec=-20%*;HEK293 MPD ctr 2-1=-46%*;HEK293 MPD ctr-1=-308%*
COc1cc(/C=N/NC(=O)c2cc(-c3ccccc3)sc2N)cc(OC)c1OC	i	i	-5*	i	i	i	i	i	53%*	44%*	i
COc1ccc(C2c3ccc4ccccc4c3Oc3ncn(CCN(C)C)c(=N)c32)cc1 (stereo unspecified)	i	i	-5.4*	i	i	115%*	i	10%*	69%*	i	·
CC(=O)c1ccc(Nc2cc(C)nc3c(C)cc(C)cc23)cc1	i	i	-6.9*	i	-6*	·	·	·	·	i	i	TRPC4 spec 2=i;TRPC4 spec=-21%*;HEK293 MPD ctr 2-1=i;HEK293 MPD ctr-1=-327%*
COc1ccc(-c2nn(-c3ccccc3C)cc2CNC(C)Cn2cncn2)cc1F (stereo unspecified)	i	i	i	i	i	·	·	·	·	·	·
CN1CCN(CC(=O)Nc2c(C(=O)c3ccccc3)oc3ccccc23)CC1	i	i	i	i	i	·	·	·	·	·	·
COC(=O)CSc1nnc(SCc2ccc(OC)cc2)s1	i	i	-5.5*	i	i	i	i	i	i	i	i
N#C/C(=C\c1c(N2CCCCC2)nc2ccccn2c1=O)S(=O)(=O)c1ccccc1	i	i	-5.3*	i	i	i	i	-14%*	48%*	i	i
CCCNC(=O)c1c(O)c2cccc3c2n(c1=O)CCC3	i	i	i	i	i	·	·	·	·	·	·
COc1cccc(C(c2nnnn2CCc2ccccc2)N2CCN(c3ccccc3)CC2)c1OC (stereo unspecified)	i	i	i	i	i	·	·	·	·	·	·
